Data reported in ChEMBL document CHEMBL4130474, “Spirotriazoline oxindoles: A novel chemical scaffold with in vitro anticancer properties” (Eur J Med Chem, 2017).

Key:
MDA-MB-231 = assay: Antiproliferative activity in human MDA-MB-231 cells incubated for 72 hrs by MTT assay; type: functional, cell-based; details: MDA-MB-231, 72 h
Method in brief: (§1)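 Cells grown in RPMI 1640 with 10% FBS, penicillin/streptomycin; seeded at 2 × 10⁵ cells/mL, allowed to adhere 24 h, then exposed 72 h to compounds diluted in medium from DMSO stocks. MTT added after medium change, 3 h, formazan dissolved in DMSO, absorbance at 570 nm. Triplicate wells, at least 3 independent experiments; IC50 by non-linear regression.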

[1] = Selectivity index, ratio of IC50 for antiproliferative activity in HEK293T cells to IC50 for antiproliferative activity in human p53 (+/+) human HCT116 cells; type: toxicity, cell-based; details: HEK293T cells versus p53 (+/+) HCT116 cells, read-out: Ratio IC50
HCT-116 [2] = assay: Antiproliferative activity in p53 (+/+) human HCT116 cells incubated for 72 hrs by MTS assay; type: functional, cell-based; details: HCT-116, 72 h
Method in brief: (§2)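 HCT116 p53(+/+) or p53(−/−) seeded at 1 × 10⁵ cells/mL, adhered 24 h, then treated 72 h with compounds diluted from DMSO stocks. Viability by MTS (CellTiter96 AQueous) with absorbance at 490 nm. Duplicate wells, three independent experiments; IC50 by non-linear regression.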

HCT-116 [3] = assay: Antiproliferative activity in p53 (-/-) human HCT116 cells incubated for 72 hrs by MTS assay; type: functional, cell-based; details: HCT-116, 72 h; method in brief: as §2
MCF7 = assay: Antiproliferative activity in human MCF7 cells incubated for 72 hrs by MTT assay; type: functional, cell-based; details: MCF7, 72 h; method in brief: as §1
[4] = Selectivity index, ratio of IC50 for antiproliferative activity in HEK293T cells to IC50 for antiproliferative activity in human p53 (-/-) human HCT116 cells; type: toxicity, cell-based; details: HEK293T cells versus p53 (-/-) HCT116 cells, read-out: Ratio IC50
HEK-293T = assay: Antiproliferative activity in human HEK293T cells incubated for 72 hrs by MTT assay; type: cell-based; method in brief: as §1
[5] = Selectivity index, ratio of IC50 for antiproliferative activity in HEK293T cells to IC50 for antiproliferative activity in human MCF7 cells; type: toxicity, cell-based; details: HEK293T cells versus MCF7 cells, read-out: Ratio IC50
Method in brief: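 Ratio of HEK 293T IC50 to MCF-7 IC50 from 72 h MTT assays.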

[6] = […], ratio of IC50 for antiproliferative activity in HEK293T cells to IC50 for antiproliferative activity in human MDA-MB-231 cells; type: toxicity, cell-based; details: HEK293T cells versus MDA-MB-231 cells, read-out: Ratio IC50
Method in brief: (§3)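 Ratio of HEK 293T IC50 to MDA-MB-231 IC50 from 72 h MTT assays.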

[7] = Potency index, ratio of IC50 for antiproliferative activity in human MDA-MB-231 cells to IC50 for antiproliferative activity in human MCF7 cells; type: functional
Method in brief: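 Ratio of MDA-MB-231 IC50 to MCF-7 IC50 from 72 h MTT assays.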

[8] = Potency index, ratio of IC50 for antiproliferative activity in human p53 (+/+) human HCT116 cells to IC50 for antiproliferative activity in human MDA-MB-231 cells; type: functional
[9] = Potency index, ratio of IC50 for antiproliferative activity in human MCF7 cells to IC50 for antiproliferative activity in human MDA-MB-231 cells; type: functional
[10] = Potency index, ratio of IC50 for antiproliferative activity in human p53 (-/-) human HCT116 cells to IC50 for antiproliferative activity in human MDA-MB-231 cells; type: functional
[11] = Selectivity index, ratio of IC50 for antiproliferative activity in HEK293T cells to IC50 for antiproliferative activity in human MDA-MB-231 cells; type: toxicity, cell-based; details: HEK293T cells versus MDA-MB-231 cells, read-out: Ratio IC50; method in brief: as §3

IC50 (MDA-MB-231)	IC50 (HCT-116 [2])	IC50 (HCT-116 [3])	IC50 (MCF7)	SMILES	selectivity ratio [1]	selectivity ratio [4]	IC50 (HEK-293T)	selectivity ratio [5]	selectivity ratio [6]	Ratio IC50 [7]	Ratio IC50 [8]	Ratio IC50 [9]	Ratio IC50 [10]	selectivity ratio [11]
14.6 µM	10.8 µM	10.8 µM	10.1 µM	O=C1Nc2ccc(Br)cc2C12N(c1ccccc1)N=C(c1ccc(Cl)cc1)N2c1cccc(Cl)c1 (stereo not drawn)	< 2	< 2	20.3 µM	< 2						
14.1 µM	22.2 µM	25.8 µM	12.3 µM	COc1ccc(C2=NN(c3ccccc3)C3(C(=O)Nc4ccc(Br)cc43)N2c2cccc(Cl)c2)cc1 (stereo not drawn)	< 2	< 2	25.9 µM	< 2						
11.7 µM	21.5 µM	31.6 µM	10.2 µM	O=C1Nc2ccc(Br)cc2C12N(c1ccccc1Cl)N=C(c1ccccc1)N2c1cccc(Cl)c1 (stereo not drawn)	< 2	< 2	20.9 µM	< 2						
15 µM	15 µM	17.2 µM	11.4 µM	O=C1Nc2ccc(Br)cc2C12N(c1ccc(Cl)cc1)N=C(c1ccccc1)N2c1cccc(Cl)c1 (stereo not drawn)	< 2	< 2	16.2 µM	< 2						
12.5 µM	19.9 µM	22.1 µM	13.7 µM	O=C1Nc2ccccc2C12N(c1ccccc1)N=C(c1ccccc1)N2c1cccc(Cl)c1 (stereo not drawn)	< 2	< 2	25.7 µM	< 2						
10.7 µM	12 µM	13.1 µM	9.8 µM	O=C1Nc2ccc(Br)cc2C12N(c1cccc(Cl)c1)N=C(c1ccccc1)N2c1cccc(Cl)c1 (stereo not drawn)	< 2	< 2	16.9 µM	< 2						
3.5 µM	15.7 µM	17.8 µM	21.4 µM	O=C1Nc2ccc(Br)cc2C12N(c1ccccc1)N=C(c1ccccc1)N2c1cccc(Cl)c1 (stereo not drawn)	< 2	< 2	21.6 µM	< 2			>=2.4	>=2.4	>=2.4	≥ 2.4
32.3 µM			19.5 µM	O=C1Nc2ccccc2C12N(c1ccccc1)N=C(c1ccccc1)N2c1ccc(F)c(Cl)c1 (stereo not drawn)										
4.6 µM	13.5 µM	15.9 µM	11 µM	O=C1Nc2ccc(Br)cc2C12N(c1ccccc1)N=C(c1ccccc1)N2c1ccc(F)c(Cl)c1 (stereo not drawn)	< 2	< 2	16.6 µM	< 2			>=2.4	>=2.4	>=2.4	≥ 2.4
11.7 µM	21.6 µM	22.1 µM	19.1 µM	O=C1Nc2ccc(Cl)cc2C12N(c1ccccc1)N=C(c1ccccc1)N2c1ccccc1 (stereo not drawn)	< 2	< 2	32.6 µM	< 2						
10.2 µM	12.6 µM	13 µM	8 µM	O=C1Nc2ccc(Br)cc2C12N(c1ccccc1)N=C(c1cccc(Cl)c1)N2c1cccc(Cl)c1 (stereo not drawn)	< 2	< 2	12.5 µM	< 2						
5.2 µM	16.3 µM	18.2 µM	16.8 µM	O=C1Nc2ccc(Br)cc2C12N(c1ccccc1)N=C(c1ccccc1)N2c1ccc(Cl)cc1 (stereo not drawn)	< 2	< 2	21.6 µM	< 2			>=2.4	>=2.4	>=2.4	≥ 2.4

The remaining lines, values behind:

SMILES	IC50 (MDA-MB-231)	IC50 (HCT-116 [2])	IC50 (HCT-116 [3])	IC50 (MCF7)	selectivity ratio [1]	selectivity ratio [4]	IC50 (HEK-293T)	selectivity ratio [5]	selectivity ratio [6]	Ratio IC50 [7]	Ratio IC50 [8]	Ratio IC50 [9]	Ratio IC50 [10]	selectivity ratio [11]
O=C1Nc2ccccc2C12N(c1ccccc1)N=C(c1ccccc1)N2c1ccc(Cl)cc1 (stereo not drawn)	10.7 µM	15 µM	18.5 µM	24.1 µM	2.5 to 4.1	2.5 to 4.1	> 100 µM	2.5 to 4.1	≥ 2.5					
O=C1Nc2c(Cl)cccc2[C@]12[C@@H](c1ccccc1)C(c1ccccc1)=NN2c1ccccc1	16.9 µM			22.4 µM			> 100 µM	> 4.5						
O=C1Nc2ccccc2C12N(c1ccccc1)N=C(c1ccccc1)N2c1ccccc1 (stereo not drawn)	23.4 µM			36.2 µM										
O=C1Nc2ccc(Br)cc2C12N(c1cccc(Cl)c1)N=C(c1cccc(Cl)c1)N2c1cccc(Cl)c1 (stereo not drawn)	7 µM	10.2 µM	9 µM	6.9 µM	< 2	< 2	9 µM	< 2						
O=C1Nc2ccccc2C12N(c1ccc(Cl)cc1)N=C(c1ccccc1)N2c1ccc(Cl)cc1 (stereo not drawn)	9 µM	18.5 µM	18.7 µM	10.1 µM	< 2	< 2	15.8 µM	< 2						
O=C1Nc2c(Br)cccc2C12N(c1ccccc1)N=C(c1ccccc1)N2c1ccccc1 (stereo not drawn)	23.7 µM			21.8 µM										
O=C1Nc2ccc(Cl)cc2[C@]12[C@@H](c1ccccc1)C(c1ccccc1)=NN2c1ccccc1				37.7 µM										
O=C1Nc2ccccc2C12N(c1ccccc1)N=C(c1ccc(Cl)cc1)N2c1ccc(Cl)cc1 (stereo not drawn)	8.2 µM	16.8 µM	18.5 µM	10.9 µM	< 2	< 2	22.7 µM	2.1						
O=C1Nc2ccccc2C12N(c1ccccc1Cl)N=C(c1ccccc1)N2c1ccc(Cl)cc1 (stereo not drawn)	24.8 µM			28.4 µM										
O=C1Nc2ccc(Br)cc2[C@]12[C@@H](c1ccccc1)C(c1ccccc1)=NN2c1ccccc1	> 100 µM			7.3 µM			> 100 µM	> 13.7		> 13.7				
O=C1Nc2ccccc2C12N(c1ccccc1)N=C(c1cccc(Cl)c1)N2c1ccc(Cl)cc1 (stereo not drawn)	11.6 µM	17.4 µM	16.1 µM	13.1 µM	< 2	< 2	20.5 µM	< 2						
O=C1Nc2ccc(Br)cc2[C@]12[C@@H](c1cccc(Cl)c1)C(c1ccccc1)=NN2c1ccccc1	12.6 µM			10 µM										
O=C1Nc2ccccc2C12N(c1ccccc1Cl)N=C(c1cccc(Cl)c1)N2c1ccc(Cl)cc1 (stereo not drawn)	14.5 µM	25.3 µM	34.6 µM	13.1 µM	< 2	< 2	35 µM	2.7						
O=C1Nc2ccccc2C12N(c1cccc(Cl)c1)N=C(c1ccccc1)N2c1ccc(Cl)cc1 (stereo not drawn)	15.7 µM	19.8 µM	18.5 µM	14.2 µM	< 2	< 2	15.4 µM	< 2						
O=C1Nc2c(Cl)cccc2C12N(c1ccccc1)N=C(c1ccccc1)N2c1ccccc1 (stereo not drawn)	8.9 µM	23.7 µM	20.1 µM	10.8 µM	2.5 to 4.2	2.5 to 4.2	> 100 µM	2.5 to 9.3	≥ 2.5					
O=C1Nc2ccccc2[C@]12[C@@H](c1ccccc1)C(c1ccccc1)=NN2c1ccccc1				> 100 µM										
COc1ccc(C2=N[C@@H](c3ccc(Cl)cc3)[C@@H](c3ccc(Cl)cc3)N2C(=O)N2CCNC(=O)C2)c(OC(C)C)c1 [NUTLIN-3]			47.8 µM											
